Results reported in ChEMBL document CHEMBL2375229, “Synthesis and biological activities of some novel aminomethyl derivatives of 4-substituted-5-(2-thienyl)-2,4-dihydro-3H-1,2,4-triazole-3-thiones” (2013).
Values after ≈ are worked out from the molar mass of the structure shown.

What was measured:
Assay type in all cases: functional
[1] = tested on: Pseudomonas aeruginosa; experiment: Antibacterial activity against Pseudomonas aeruginosa ATCC 27853 assessed as growth inhibition after 3 to 4 days by serial plate dilution method
In short: (§1)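 Serial dilution in Mueller-Hinton broth adjusted to pH 5.0 with phosphate buffer. Standardized bacterial suspension inoculated, 16-18 h at 37 °C. Agar-well plates also used: compounds in DMSO added to punched wells, DMSO solvent control, triplicate plates held at 37 °C for 3–4 days. MIC taken as lowest concentration with no visible growth. Range tested 1.56–25 µg/mL. Ciprofloxacin standard.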

[2] = tested on: Talaromyces marneffei; experiment: Antifungal activity against Penicillium marneffei assessed as growth inhibition after 3 to 4 days by serial plate dilution method
In short: (§2)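 Agar of peptone, D-glucose and agar at pH 5.7, lawned with saline spore suspension and dried 1 h at 37 °C. Compounds in DMSO added to punched wells, DMSO solvent control. Triplicate plates held at 37 °C for 3–4 days. […] Ciclopiroxolamine standard.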

[3] = tested on: Aspergillus fumigatus; experiment: Antifungal activity against Aspergillus fumigatus NCIM 902 assessed as growth inhibition after 3 to 4 days by serial plate dilution method; in short: as §2
[4] = tested on: Radical scavenging activity; experiment: Antioxidant activity of the compound assessed as DPPH free radical scavenging activity at 125 uM after 60 mins by spectrophotometric analysis relative to control
In short: (§3)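 DPPH• and sample stocks made in DMSO. DPPH• mixed with sample at several concentrations and brought to 4.0 mL in DMSO. Incubated 60 min at 25 °C in the dark, then absorbance read at 517 nm with solvent correction. Scavenging % = (A0−As)/A0×100 against a DPPH-only control. Ascorbic acid standard. Mean ± SD, n = 3.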

[5] = tested on: Klebsiella pneumoniae; experiment: Antibacterial activity against Klebsiella pneumoniae assessed as growth inhibition after 3 to 4 days by serial plate dilution method; in short: as §1
[6] = tested on: Radical scavenging activity; experiment: Antioxidant activity of the compound assessed as DPPH free radical scavenging activity at 250 uM after 60 mins by spectrophotometric analysis relative to control; in short: as §3
[7] = tested on: Staphylococcus aureus; experiment: Antibacterial activity against Staphylococcus aureus ATCC 25923 assessed as growth inhibition after 3 to 4 days by serial plate dilution method; in short: as §1
[8] = tested on: Radical scavenging activity; experiment: Antioxidant activity of the compound assessed as DPPH free radical scavenging activity at 187.5 uM after 60 mins by spectrophotometric analysis relative to control; in short: as §3
[9] = tested on: Radical scavenging activity; experiment: Antioxidant activity of the compound assessed as DPPH free radical scavenging activity at 312.5 uM after 60 mins by spectrophotometric analysis relative to control; in short: as §3
[10] = tested on: Aspergillus flavus; experiment: Antifungal activity against Aspergillus flavus NCIM 524 assessed as growth inhibition after 3 to 4 days by serial plate dilution method; in short: as §2
[11] = tested on: Trichophyton mentagrophytes; experiment: Antifungal activity against Trichophyton mentagrophytes assessed as growth inhibition after 3 to 4 days by serial plate dilution method; in short: as §2
[12] = tested on: Escherichia coli; experiment: Antibacterial activity against Escherichia coli ATCC 25922 assessed as growth inhibition after 3 to 4 days by serial plate dilution method; in short: as §1
[13] = tested on: Radical scavenging activity; experiment: Antioxidant activity of the compound assessed as DPPH free radical scavenging activity at 62.5 uM after 60 mins by spectrophotometric analysis relative to control; in short: as §3

SMILES	MIC [1] [µg/mL]	MIC [2] [µg/mL]	MIC [3] [µg/mL]	inhibition [4] [%]	MIC [5] [µg/mL]	inhibition [6] [%]	MIC [7] [µg/mL]	inhibition [8] [%]	inhibition [9] [%]	MIC [10] [µg/mL]	MIC [11] [µg/mL]	MIC [12] [µg/mL]	inhibition [13] [%]
C=CCn1c(-c2cccs2)nn(CN2CCC(C)CC2)c1=S	3.12 (≈ 9.33 µM)	12 (≈ 35.9 µM)	12 (≈ 35.9 µM)	53.5	3.12 (≈ 9.33 µM)	69.7	1.56 (≈ 4.66 µM)	68.1	72.4	6.25 (≈ 18.7 µM)	6.25 (≈ 18.7 µM)	3.12 (≈ 9.33 µM)	50.1
C=CCn1c(-c2cccs2)n[nH]c1=S	12 (≈ 53.7 µM)	25 (≈ 112 µM)	25 (≈ 112 µM)	45.2	25 (≈ 112 µM)	55.5	25 (≈ 112 µM)	47.4	68.8	12 (≈ 53.7 µM)	12 (≈ 53.7 µM)	12 (≈ 53.7 µM)	40.7
CCn1c(-c2cccs2)nn(CN2CCC(C)CC2)c1=S	3.12 (≈ 9.67 µM)	12 (≈ 37.2 µM)	12 (≈ 37.2 µM)	52.5	3.12 (≈ 9.67 µM)	67.6	1.56 (≈ 4.84 µM)	65.2	71.3	6.25 (≈ 19.4 µM)	6.25 (≈ 19.4 µM)	3.12 (≈ 9.67 µM)	49.2
CCn1c(-c2cccs2)nn(CN2CCOCC2)c1=S	6.25 (≈ 20.1 µM)	3.12 (≈ 10 µM)	3.12 (≈ 10 µM)	69.8	6.25 (≈ 20.1 µM)	88.6	3.12 (≈ 10 µM)	82.8	93.6	1.56 (≈ 5.02 µM)	1.56 (≈ 5.02 µM)	6.25 (≈ 20.1 µM)	60.4
Cc1cc(C2CCCCC2)n(O)c(=O)c1.NCCO [CICLOPIROX OLAMINE]		6.25	6.25							3.12	3.12		
CCCN(CCC)Cn1nc(-c2cccs2)n(-c2ccccc2)c1=S	12 (≈ 32.2 µM)	12 (≈ 32.2 µM)	12 (≈ 32.2 µM)	62.6	6.25 (≈ 16.8 µM)	81.4	6.25 (≈ 16.8 µM)	72.1		6.25 (≈ 16.8 µM)	6.25 (≈ 16.8 µM)	12 (≈ 32.2 µM)	52.1
O=C(O)c1cn(C2CC2)c2cc(N3CCNCC3)c(F)cc2c1=O [CIPROFLOXACIN]					6.25 (≈ 18.9 µM)		3.12 (≈ 9.42 µM)						
C=CCn1c(-c2cccs2)nn(CN2CCOCC2)c1=S	6.25 (≈ 19.4 µM)	3.12 (≈ 9.68 µM)	3.12 (≈ 9.68 µM)	71.2	6.25 (≈ 19.4 µM)	89.9	3.12 (≈ 9.68 µM)	83.1	95	1.56 (≈ 4.84 µM)	1.56 (≈ 4.84 µM)	6.25 (≈ 19.4 µM)	62.3
C=CCn1c(-c2cccs2)nn(CN2CCN(c3ccccc3)CC2)c1=S	12 (≈ 30.2 µM)	6.25 (≈ 15.7 µM)	6.25 (≈ 15.7 µM)	64.4	6.25 (≈ 15.7 µM)	84.1	6.25 (≈ 15.7 µM)	75	91.6	3.12 (≈ 7.85 µM)	3.12 (≈ 7.85 µM)	12 (≈ 30.2 µM)	54
CCn1c(-c2cccs2)nn(CN2CCN(c3cccc(C(F)(F)F)c3)CC2)c1=S	3.12 (≈ 6.88 µM)	6.25 (≈ 13.8 µM)	6.25 (≈ 13.8 µM)	61.1	3.12 (≈ 6.88 µM)	80.2	1.56 (≈ 3.44 µM)	71.3	81.6	3.12 (≈ 6.88 µM)	3.12 (≈ 6.88 µM)	3.12 (≈ 6.88 µM)	52
CCn1c(-c2cccs2)n[nH]c1=S	12 (≈ 56.8 µM)	25 (≈ 118 µM)	25 (≈ 118 µM)	47.1	12 (≈ 56.8 µM)	53.3	12 (≈ 56.8 µM)	49.6	62.1	12 (≈ 56.8 µM)	12 (≈ 56.8 µM)	12 (≈ 56.8 µM)	36.4
CCn1c(-c2cccs2)nn(CN2CCN(c3ccccc3)CC2)c1=S	12 (≈ 31.1 µM)	6.25 (≈ 16.2 µM)	6.25 (≈ 16.2 µM)	63.1	6.25 (≈ 16.2 µM)	82.5	6.25 (≈ 16.2 µM)	72.7	90.2	3.12 (≈ 8.09 µM)	3.12 (≈ 8.09 µM)	12 (≈ 31.1 µM)	52.2
CC1CCN(Cn2nc(-c3cccs3)n(-c3ccccc3)c2=S)CC1	3.12 (≈ 8.42 µM)	12 (≈ 32.4 µM)	12 (≈ 32.4 µM)	51.1	3.12 (≈ 8.42 µM)	66.9	1.56 (≈ 4.21 µM)	61.1		6.25 (≈ 16.9 µM)	6.25 (≈ 16.9 µM)	3.12 (≈ 8.42 µM)	44.7
CCn1c(-c2cccs2)nn(CN2CCN(Cc3ccccc3)CC2)c1=S	12 (≈ 30 µM)	6.25 (≈ 15.6 µM)	6.25 (≈ 15.6 µM)	63.2	6.25 (≈ 15.6 µM)	83.1	6.25 (≈ 15.6 µM)	74.5	90.9	3.12 (≈ 7.81 µM)	3.12 (≈ 7.81 µM)	12 (≈ 30 µM)	53.5
S=c1n(CN2CCOCC2)nc(-c2cccs2)n1-c1ccccc1	6.25 (≈ 17.4 µM)	3.12 (≈ 8.7 µM)	3.12 (≈ 8.7 µM)	68.4	6.25 (≈ 17.4 µM)	87.2	12 (≈ 33.5 µM)	79.2		1.56 (≈ 4.35 µM)	1.56 (≈ 4.35 µM)	6.25 (≈ 17.4 µM)	59.1
S=c1[nH]nc(-c2cccs2)n1-c1ccccc1	12 (≈ 46.3 µM)	25 (≈ 96.4 µM)	25 (≈ 96.4 µM)	45.7	12 (≈ 46.3 µM)	51.2	12 (≈ 46.3 µM)	47.9	65.1	12 (≈ 46.3 µM)	12 (≈ 46.3 µM)	12 (≈ 46.3 µM)	36.1
O=C1O[C@H]([C@@H](O)CO)C(O)=C1O				65		85.8		75.2	91.7				55.1
